Experiments:
[1] = molecular target: T1, Prostaglandin D2 receptor (Homo sapiens, UniProt Q13258); experiment: Inhibition of cAMP formation evoked by the prostaglandin D2 receptor in human platelets; type: functional
T1 sequence (Q13258 whole entry): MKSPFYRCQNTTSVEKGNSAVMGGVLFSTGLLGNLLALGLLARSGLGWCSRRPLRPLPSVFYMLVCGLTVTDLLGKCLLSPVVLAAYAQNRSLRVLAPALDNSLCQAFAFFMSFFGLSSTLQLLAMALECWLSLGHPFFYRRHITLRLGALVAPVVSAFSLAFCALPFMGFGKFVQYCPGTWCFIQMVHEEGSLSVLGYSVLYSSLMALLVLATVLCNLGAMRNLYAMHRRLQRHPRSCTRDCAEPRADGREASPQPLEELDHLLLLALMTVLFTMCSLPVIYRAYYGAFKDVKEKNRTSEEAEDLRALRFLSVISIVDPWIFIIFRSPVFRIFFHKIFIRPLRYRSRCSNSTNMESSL
Summary of the method: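 Human platelets preincubated 10 min at 37 °C with graded compound concentrations in presence of IBMX, then stimulated 2 min with 0.1 μM PGD2; inhibition of cAMP formation measured, IC50 derived.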

Prostacyclin receptor = Prostacyclin receptor (Homo sapiens, UniProt P43119); experiment: Inhibition of cAMP formation by carbacyclin in Prostaglandin I2 receptor (IP) assay; type: functional
Prostacyclin receptor, sequence (P43119 whole entry): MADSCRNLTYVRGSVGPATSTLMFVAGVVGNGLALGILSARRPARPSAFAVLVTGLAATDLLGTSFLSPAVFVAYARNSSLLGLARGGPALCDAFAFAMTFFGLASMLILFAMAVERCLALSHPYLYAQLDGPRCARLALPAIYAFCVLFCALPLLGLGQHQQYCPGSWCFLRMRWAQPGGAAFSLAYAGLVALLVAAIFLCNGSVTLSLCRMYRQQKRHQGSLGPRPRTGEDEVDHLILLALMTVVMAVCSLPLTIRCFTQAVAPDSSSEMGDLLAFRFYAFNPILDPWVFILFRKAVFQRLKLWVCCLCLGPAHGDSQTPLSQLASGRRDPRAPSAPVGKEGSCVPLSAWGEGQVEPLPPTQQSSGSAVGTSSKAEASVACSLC
Summary of the method: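 Platelets (human) preincubated 10 min at 37 °C with graded compound levels plus IBMX, then exposed 2 min to 0.1 μM carbacyclin; cAMP formation inhibition read out; IC50 is mean of two or three measurements.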

Cavia porcellus [2] = organism: Cavia porcellus; experiment: Dose required to inhibit 50% of antigen-induced increase in intranasal pressure; type: functional; conditions: po
Summary of the method: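 Oral dosing of actively sensitized guinea pigs 1 h before antigen challenge; rise in intranasal pressure recorded; dose giving 50% inhibition taken from dose–response data, n = 5–10 animals per point.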

Cavia porcellus [3] = organism: Cavia porcellus; experiment: Effect on PGD2-induced increase in vascular permeability in conjunctiva of normal guinea pigs; type: functional
Summary of the method: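 Normal guinea pigs; conjunctival microvascular permeability increase induced by topical 0.1% PGD2; dose producing 50% inhibition derived from dose–response data, n = 3–10 animals per point.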

Thromboxane A2 receptor = molecular target: T2, Thromboxane A2 receptor (Homo sapiens, UniProt P21731); experiment: Inhibition of [3H]- (+)-S-145 specific binding to human platelet membranes in TXA2 receptor (TP) assay
T2 sequence (P21731 whole entry): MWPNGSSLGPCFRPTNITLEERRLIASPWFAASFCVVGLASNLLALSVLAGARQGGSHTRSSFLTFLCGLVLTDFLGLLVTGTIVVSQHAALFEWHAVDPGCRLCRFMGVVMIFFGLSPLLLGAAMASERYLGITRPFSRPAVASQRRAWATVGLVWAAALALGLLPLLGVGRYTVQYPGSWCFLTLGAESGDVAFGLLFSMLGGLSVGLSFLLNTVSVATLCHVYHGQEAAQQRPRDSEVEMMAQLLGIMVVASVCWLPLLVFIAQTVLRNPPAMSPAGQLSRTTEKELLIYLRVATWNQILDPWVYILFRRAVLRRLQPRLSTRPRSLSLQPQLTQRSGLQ
Summary of the method: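 Membranes from human platelets incubated 60 min at room temperature with 2 nM [3H](+)-S-145 plus graded compound concentrations; specific binding inhibition gives IC50.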

Cavia porcellus [4] = organism: Cavia porcellus; experiment: Effect on antigen-induced increase in vascular permeability in conjunctiva of guinea pig which actively sensitized with ovalbumin; type: functional
Summary of the method: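 Guinea pigs actively sensitized with ovalbumin, challenged conjunctivally with antigen; increase in conjunctival microvascular permeability measured; ED50 from dose–response data, n = 3–10 animals per point.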

Cavia porcellus [5] = experiment: Inhibition of increase in specific airway resistance by antigen inhalation in conscious guinea pigs (10 mg/kg); type: functional
Summary of the method: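 Conscious guinea pigs given compound po 1 h before antigen inhalation; increase in specific airway resistance measured; percent inhibition as mean ± SEM, n = 4–11 animals/group; Student's t-test versus control.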

Cavia porcellus [6] = experiment: Inhibition of antigen-induced increase in intranasal pressure in actively sensitized guinea pigs at 1 mg/kg (iv); type: functional
Summary of the method: (§1)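 Actively sensitized guinea pigs; compound given iv 10 min before antigen challenge; antigen-induced rise in intranasal pressure measured, percent inhibition reported as mean ± SEM, n = 5–10/group; Student's t-test versus control.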

[7] = molecular target: T1, Prostaglandin D2 receptor; experiment: Inhibition of [3H]PGD-2 specific binding to Prostaglandin D2 receptor from human platelet membranes
Summary of the method: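 Human platelet membranes incubated 60 min at 4 °C with 5 nM [3H]PGD2 and graded test compound concentrations; inhibition of specific binding measured, IC50 derived.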

Cavia porcellus [8] = experiment: Inhibition of antigen-induced increase in intranasal pressure in actively sensitized guinea pigs at 3 mg/kg (iv); type: functional; summary of the method: as §1

SMILES | IC50 [1] [nM] | IC50 (Prostacyclin receptor) [nM] | ED50 (Cavia porcellus [2]) [mg/kg] | ED50 (Cavia porcellus [3]) [mg/kg] | IC50 (Thromboxane A2 receptor) [nM] | ED50 (Cavia porcellus [4]) [mg/kg] | Inhibition (Cavia porcellus [5]) [%] | inhibition in vivo at 1 mg/kg (Cavia porcellus [6]) [%] | IC50 [7] [nM] | inhibition in vivo at 3 mg/kg (Cavia porcellus [8]) [%]
CC1(C)[C@H]2C[C@H](C/C=C\CCCC(=O)O)[C@@H](NC(=O)c3csc4ccc(F)cc34)[C@@H]1C2 | 1.8 | > 10000 | 1 | 3.5 | 430 | 8.9 | 69 | – | – | –
CC1(C)[C@H]2C[C@H](C/C=C\CCCC(=O)O)[C@@H](NC(=O)c3csc4ccc(O)cc34)[C@@H]1C2 | 1 | > 10000 | 2.1 | 0.12 | 96 | 2 | 70 | 78 | – | –
CC1(C)[C@H]2C[C@H](C/C=C\CCCC(=O)O)[C@@H](NC(=O)c3ccc[nH]3)[C@@H]1C2 | 64 | > 10000 | – | – | 3100 | – | – | – | 32 | –
O=C(O)CCC/C=C\C[C@@H]1[C@H]2CC[C@H](C2)[C@H]1NC(=O)c1ccc(/N=N/c2ccccc2)cc1 | > 1000 | 1400 | – | – | – | – | – | – | 3000 | –
CC1(C)[C@H]2C[C@H](C/C=C\CCCC(=O)O)[C@@H](NC(=O)c3ccc4oc5ccccc5c4c3)[C@@H]1C2 | 220 | 7500 | – | – | 270 | – | – | – | 32 | –
CC1(C)[C@H]2C[C@H](C/C=C\CCCC(=O)O)[C@@H](NC(=O)c3cccc4ccsc34)[C@@H]1C2 | 5.6 | > 10000 | – | – | 210 | – | – | – | – | –
CC1(C)[C@H]2C[C@H](C/C=C\CCCC(=O)O)[C@@H](NC(=O)c3csc4cc(O)ccc34)[C@@H]1C2 | – | > 10000 | – | – | 410 | – | – | – | – | –
O=C(O)CCC/C=C\C[C@@H]1[C@H]2CC[C@H](C2)[C@H]1NS(=O)(=O)c1ccc2oc3ccccc3c2c1 | 70 | 1500 | 3.5 | – | 1700 | – | – | 82 | – | –
COc1cc2c(cc1S(=O)(=O)N[C@@H]1[C@@H]3CC[C@@H](C3)[C@H]1C/C=C\CCCC(=O)O)oc1ccccc12 | 68 | 5900 | 2.2 | 1.6 | > 10000 | 6.6 | – | 80 | 27 | –
O=C(O)CCC/C=C\C[C@@H]1[C@H]2CC[C@H](C2)[C@H]1NS(=O)(=O)c1ccc2cc(-c3ccccc3)[nH]c2c1 | 120 | > 10000 | 7.2 | – | 1200 | – | – | 60 | 47 | –
CC1(C)[C@H]2C[C@H](C/C=C\CCCC(=O)O)[C@@H](NC(=O)c3csc4ccccc34)[C@@H]1C2 | – | > 10000 | – | – | 380 | – | – | – | – | –
CC1(C)[C@H]2C[C@H](C/C=C\CCCC(=O)O)[C@@H](NC(=O)c3ccsc3)[C@@H]1C2 | 38 | > 10000 | 5.1 | 3.5 | 2100 | 9.5 | 15 | 77 | 1600 | –
O=C(O)CCC/C=C\C[C@@H]1[C@H]2CC[C@H](C2)[C@H]1NS(=O)(=O)c1ccc2oc3cc([N+](=O)[O-])ccc3c2c1 | 250 | 4500 | – | – | – | – | – | – | 1100 | –
CC1(C)[C@H]2C[C@H](C/C=C\CCCC(=O)O)[C@@H](NS(=O)(=O)c3ccc(/N=N/c4ccccc4)cc3)[C@@H]1C2 | > 1000 | 3400 | – | – | 740 | – | – | – | 1300 | –
O=C(O)CCC/C=C\C[C@@H]1[C@H]2CC[C@H](C2)[C@H]1NS(=O)(=O)c1ccc2ccccc2c1 | 420 | 8900 | – | – | 670 | – | – | 54 | 1200 | –
O=C(O)CCC/C=C\C[C@@H]1[C@H]2CC[C@H](C2)[C@H]1NS(=O)(=O)c1ccc(/N=N/c2ccccc2)cc1 | 320 | > 10000 | – | – | 1300 | – | – | – | 27 | –
O=C(O)CCC/C=C\C[C@H]1[C@@H]2CC[C@@H](C2)[C@@H]1NS(=O)(=O)c1ccc2ccccc2c1 | > 1000 | 3300 | – | – | 0.13 | – | – | 6 | 4900 | –
O=C(O)CCC/C=C\C[C@@H]1[C@H]2CC[C@H](C2)[C@H]1NS(=O)(=O)c1ccc(Oc2ccccc2)cc1 | 780 | > 10000 | – | – | 1300 | – | – | 25 | 720 | –
CC1(C)[C@H]2C[C@H](C/C=C\CCCC(=O)O)[C@@H](NC(=O)c3ccc(/N=N/c4ccccc4)cc3)[C@@H]1C2 | 380 | > 10000 | – | – | 150 | – | – | – | 540 | –
CC1(C)[C@H]2C[C@H](C/C=C\CCCC(=O)O)[C@@H](NC(=O)c3ccccc3)[C@@H]1C2 | 360 | > 10000 | – | – | 810 | – | – | – | 5200 | –
O=C(O)CCC/C=C\C[C@@H]1[C@H]2CC[C@H](C2)[C@H]1NS(=O)(=O)c1ccc(-c2ccccc2)cc1 | 450 | 5000 | – | – | 1100 | – | – | – | 600 | 39
O=C(O)CCC/C=C\C[C@@H]1[C@H]2CC[C@H](C2)[C@H]1NS(=O)(=O)c1ccc(C#Cc2ccccc2)cc1 | 250 | > 10000 | – | – | 280 | – | – | 25 | 8.6 | –
CC1(C)[C@H]2C[C@H](C/C=C\CCCC(=O)O)[C@@H](NS(=O)(=O)c3ccc4oc5ccccc5c4c3)[C@@H]1C2 | > 1000 | > 10000 | – | – | 240 | – | – | – | 780 | –
